Experiment [1] has as its target T1, Nucleotide-binding oligomerization domain-containing protein 1 (Homo sapiens, UniProt Q9Y239).
T1 sequence (Q9Y239 whole entry): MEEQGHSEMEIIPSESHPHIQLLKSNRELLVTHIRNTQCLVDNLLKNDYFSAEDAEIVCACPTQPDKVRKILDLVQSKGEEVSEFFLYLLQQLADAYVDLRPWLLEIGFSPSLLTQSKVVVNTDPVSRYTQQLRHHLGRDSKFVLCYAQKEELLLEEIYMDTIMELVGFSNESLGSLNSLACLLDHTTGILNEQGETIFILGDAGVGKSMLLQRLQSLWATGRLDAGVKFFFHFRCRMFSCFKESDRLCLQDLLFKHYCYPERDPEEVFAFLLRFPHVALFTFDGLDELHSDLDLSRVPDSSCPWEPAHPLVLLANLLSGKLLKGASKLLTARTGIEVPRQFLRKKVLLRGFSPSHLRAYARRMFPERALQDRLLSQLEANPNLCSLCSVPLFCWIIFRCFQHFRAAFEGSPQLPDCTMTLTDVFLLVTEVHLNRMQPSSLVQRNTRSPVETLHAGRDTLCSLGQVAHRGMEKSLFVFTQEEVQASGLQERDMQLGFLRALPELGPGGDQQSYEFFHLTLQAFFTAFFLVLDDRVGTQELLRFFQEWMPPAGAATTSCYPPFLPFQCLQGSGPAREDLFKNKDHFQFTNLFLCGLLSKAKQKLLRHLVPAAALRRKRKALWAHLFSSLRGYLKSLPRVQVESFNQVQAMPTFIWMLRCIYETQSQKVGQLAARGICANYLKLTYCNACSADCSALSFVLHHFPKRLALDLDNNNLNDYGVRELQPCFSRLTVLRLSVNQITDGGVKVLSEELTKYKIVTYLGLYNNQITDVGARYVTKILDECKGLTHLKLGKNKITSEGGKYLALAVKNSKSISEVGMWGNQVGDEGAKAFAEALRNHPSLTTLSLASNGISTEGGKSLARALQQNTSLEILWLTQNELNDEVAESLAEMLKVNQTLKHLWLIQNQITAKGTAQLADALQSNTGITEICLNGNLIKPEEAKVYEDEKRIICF
The experiment in a line: Antagonist activity at human NOD1 expressed in HEK-blue cells assessed as inhibition of C12-iE-DAP-stimulated cell activation preincubated for 3 hrs followed by C12-iE-DAP addition measured after 20 hrs by SEAP reporter gene assay. In kind it is cell-based. The method in brief:
(§1)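 HEK-Blue hNOD1 or hNOD2 cells preincubated with compound 3 h, then stimulated 20 h with C12-iE-DAP 50 ng/mL (NOD1) or MDP 100 ng/mL (NOD2); SEAP in supernatant quantified. Primary screen at 10 μM, hits repeated in triplicate; IC50 from dose-response, mean ± SD (n = 3), only for compounds reaching ≥50% inhibition at the screening concentration.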
Background: In a reporter assay the amount or activity of a reporter protein is the signal.

Experiment [2] deals with T2, Nucleotide-binding oligomerization domain-containing protein 2 (Homo sapiens, UniProt Q9HC29). The experiment in a line: Antagonist activity at human NOD2 expressed in HEK-Blue cells assessed as inhibition of MDP-stimulated cell activation at 10 uM preincubated for 3 hrs followed by MDP addition measured after 20 hrs by SEAP reporter gene assay. In kind it is cell-based. The method in brief:
as §1

The species named for experiment [3] is Homo sapiens. The experiment can be described thus: Inhibition of human SEAP assessed as decrease in substrate hydrolysis at 10 uM.
In experiment [4] the target is T3, Nucleotide-binding oligomerization domain-containing protein 1 (Homo sapiens) (UniProt Q9Y239).
T3 sequence (whole entry): T1 sequence (Q9Y239 whole entry)
The experiment can be described thus: Inhibition of NOD1 in human PBMC-derived macrophages assessed as reduction in C12-iE-DAP-stimulated IL6 mRNA expression at 10 uM preincubated for 1 hr followed by C12-iE-DAP stimulation for 90 mins by RT-qPCR analysis. The method, boiled down:
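Human CD14+ monocytes from donor PBMC, differentiated 7 days with M-CSF 20 ng/mL to macrophages; 1.0 × 10^6 cells pretreated 1 h with compound (final 0.1% DMSO), then C12-iE-DAP 500 ng/mL or MDP 5 μg/mL for 90 min. IL-6/TNF-α mRNA by qRT-PCR, normalized to GAPDH; stimulated response set to 100%.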
On the technique in general: In qPCR the cycle at which signal appears reflects the starting amount.

Experiment [5] deals with T3, Nucleotide-binding oligomerization domain-containing protein 1 (Homo sapiens). The experiment in a line: Inhibition of NOD1 in human THP1 cells assessed as suppression of C12-iE-DAP-stimulated RIP2 phosphorylation at 1 to 10 uM preincubated for 1 hr followed by C12-iE-DAP stimulation after 45 mins by Western blot analysis. In kind it is cell-based. The method in brief: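 PMA (20 ng/mL, 48 h)-differentiated THP1 macrophages rested 24 h in PMA-free medium, serum-starved (0.1% FBS) overnight, pretreated 1 h with compound, stimulated 45 min with C12-iE-DAP 50 ng/mL. Lysates run on 8% SDS-PAGE, immunoblotted for phospho and total RIP2, p38, JNK, ERK and IκBα.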
(In general: Immunoblotting shows a protein as a band on a membrane.)

For experiment [6], the system named is Lewis lung carcinoma cell line. The experiment can be described thus: Potentiation of paclitaxel-mediated antitumor activity against mouse LLC cells implanted in C57BL/6 mouse assessed as tumor weight inhibition at 20 mg/kg, iv administered daily measured 11 days after tumor implantation (reference value: 34.54 %). The format is functional. The following applies: 264 h, read-out: TGI.

Experiment [7] deals with T3, Nucleotide-binding oligomerization domain-containing protein 1 (Homo sapiens). The experiment in a line: Inhibition of NOD1 in human PBMC-derived macrophages assessed as reduction in C12-iE-DAP-stimulated JNK phosphorylation at 1 to 10 uM preincubated for 1 hr followed by C12-iE-DAP stimulation for 45 mins by Western blot analysis.
Experiment [8] has as its target T2, Nucleotide-binding oligomerization domain-containing protein 2. The experiment in a line: Inhibition of human NOD2 expressed in HEK293 cells assessed as suppression of MDP-stimulated ERK phosphorylation preincubated for 1 hr followed by MDP stimulation measured after 1 hr by Western blot analysis.
Experiment [9] shares this target. The experiment can be described thus: Inhibition of human NOD2 expressed in HEK293 cells assessed as suppression of MDP-stimulated JNK phosphorylation preincubated for 1 hr followed by MDP stimulation measured after 1 hr by Western blot analysis.
For experiment [10] the target is unchanged. The experiment can be described thus: Inhibition of human NOD2 expressed in HEK293 cells assessed as suppression of MDP-stimulated RIP2 phosphorylation preincubated for 1 hr followed by MDP stimulation measured after 1 hr by Western blot analysis.
Experiment [11] has the same target. The experiment in a line: Inhibition of NOD2 in human PBMC-derived macrophages assessed as reduction in MDP-stimulated JNK phosphorylation at 1 to 10 uM preincubated for 1 hr followed by MDP stimulation for 1 hr by Western blot analysis.
Experiment [12] has the same target. The experiment can be described thus: Inhibition of NOD2 in human PBMC-derived macrophages assessed as reduction in MDP-stimulated RIP2 phosphorylation at 1 to 10 uM preincubated for 1 hr followed by MDP stimulation for 1 hr by Western blot analysis.

Activity calls are given as the source filed them. The calls are words filed in the database; no cut-off is given here.

T2 sequence (Q9HC29 whole entry, the tested form may be a part): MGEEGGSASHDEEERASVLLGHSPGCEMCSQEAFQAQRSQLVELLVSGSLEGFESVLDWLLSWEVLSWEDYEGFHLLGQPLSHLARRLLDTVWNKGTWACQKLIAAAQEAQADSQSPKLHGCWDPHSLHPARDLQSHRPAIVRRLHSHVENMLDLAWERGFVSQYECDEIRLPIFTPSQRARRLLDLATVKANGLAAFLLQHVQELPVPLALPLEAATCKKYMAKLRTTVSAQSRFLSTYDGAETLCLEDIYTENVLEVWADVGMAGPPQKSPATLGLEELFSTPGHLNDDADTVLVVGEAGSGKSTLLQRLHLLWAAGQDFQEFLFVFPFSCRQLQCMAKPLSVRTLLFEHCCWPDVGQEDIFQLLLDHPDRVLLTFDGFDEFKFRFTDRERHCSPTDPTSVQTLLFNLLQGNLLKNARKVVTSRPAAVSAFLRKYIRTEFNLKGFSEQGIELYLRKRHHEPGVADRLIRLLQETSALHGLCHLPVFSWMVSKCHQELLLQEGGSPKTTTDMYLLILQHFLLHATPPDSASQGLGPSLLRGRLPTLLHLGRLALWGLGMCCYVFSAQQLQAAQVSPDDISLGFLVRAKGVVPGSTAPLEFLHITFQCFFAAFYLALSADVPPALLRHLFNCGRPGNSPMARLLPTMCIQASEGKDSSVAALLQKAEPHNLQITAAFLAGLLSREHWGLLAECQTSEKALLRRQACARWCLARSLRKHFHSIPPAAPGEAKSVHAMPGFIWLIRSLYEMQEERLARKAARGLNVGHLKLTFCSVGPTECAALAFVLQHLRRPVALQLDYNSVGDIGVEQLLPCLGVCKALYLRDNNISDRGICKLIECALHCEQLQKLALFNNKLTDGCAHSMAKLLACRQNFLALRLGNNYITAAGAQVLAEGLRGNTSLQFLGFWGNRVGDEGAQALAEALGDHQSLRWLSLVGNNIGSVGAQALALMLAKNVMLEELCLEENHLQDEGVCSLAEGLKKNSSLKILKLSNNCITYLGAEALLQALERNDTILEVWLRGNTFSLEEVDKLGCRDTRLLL

Broadly, the IC50 is the midpoint of a concentration-inhibition curve. One may read the inhibition as the drop in the measured response relative to a control, in per cent. `CCCNC(=O)CC[C@H]1NC(=O)c2cc(Oc3cccc(N(C)C)c3)c(NC(=O)COCc3ccccc3)cc2NC1=O`: the IC50 in [1] amounted to 2.36 µM. The inhibition in experiment [2] was 80.4%; in experiment [4], 54.6%; in experiment [8] it was “Dose-dependent effect”; in experiment [9], “Dose-dependent effect”; in experiment [10], “Dose-dependent effect”. Also, the inhibition entry in [3] was “inactive”. The inhibition entry in experiment [5], in experiment [7], in [11] and in [12] was “Active” throughout. For the same compound, in experiment [6], the inhibition in vivo at 20 mg/kg came out at 67.3%.

These data come from ChEMBL document CHEMBL4014339, “Discovery of 1,4-Benzodiazepine-2,5-dione (BZD) Derivatives as Dual Nucleotide Binding Oligomerization Domain Containing 1/2 (NOD1/NOD2) Antagonists Sensitizing Paclitaxel (PTX) To Suppress Lewis Lung Carcinoma (LLC) Growth in Vivo” (J Med Chem, 2017).
